ChEMBL document CHEMBL5724801, “EUbOPEN Chemogenomics Library - Multiplex” (2024)
“And” between values parts separate entries of the source, which are not always exact repeats. Identical values can stand only once.

Test system: Fibroblast
Experiment: Multiplex assay against human fibroblast
Assay type: toxicity, cell-based
Outline: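 Values for tubulin, mitochondrial-mass and membrane-permeability phenotypes are per cents of cells with healthy nuclei. These cells were identified by CellPathfinder machine-learning gating of live cells that had been stained at seeding with Hoechst33342, BioTracker Green Microtubule Cytoskeleton Dye, MitoTracker Red and Annexin V Alexa Fluor 680 and imaged on a CQ1 microscope at 37°C and 5% CO2 after compound addition. The gating first set Hoechst high-intensity objects apart from normal cells, then split normal cells into healthy, pyknosed or fragmented nuclei, and pyknosed cells into mitotic or apoptotic.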

[1] = 12 h, 1 µM, compound concentration 1 uM
[2] = 12 h, 10 µM, compound concentration 10 uM
[3] = 24 h, 1 µM, compound concentration 1 uM
[4] = 24 h, 10 µM, compound concentration 10 uM
[5] = 48 h, 1 µM, compound concentration 1 uM
[6] = 48 h, 10 µM, compound concentration 10 uM

C=C(C)[C@H]1CN[C@H](C(=O)O)[C@H]1CC(=O)O [KAINIC ACID]
Population Fragmented Nuclei (%) [1]: 7.74% and 5.42% | Population Healthy Nuclei (%) [1]: 70.97% and 80.83% | Population Hoechst High Intensity Objects (%) [1]: 0% | Population Membrane Permeable-Phenotype (%) [1]: 7.27% and 2.58% | Population Mitochondria Different-Phenotype (%) [1]: 7.27% and 10.31% | Population Mitotic Cells (%) [1]: 93.94% and 72.73% | Population Normal (%) [1]: 100% | Population Pyknosed Nuclei (%) [1]: 21.29% and 13.75% | Population Tubulin-Different-Phenotype (%) [1]: 10% and 19.07% | Total Cell Count [1]: 155 and 240 | Population Apoptotic (%) [2]: 8.57% and 22.92% | Population Fragmented Nuclei (%) [2]: 7.35% and 3.47% | Population Healthy Nuclei (%) [2]: 75.49% and 77.99% | Population Hoechst High Intensity Objects (%) [2]: 0% | Population Membrane Permeable-Phenotype (%) [2]: 5.19% and 2.97% | Population Mitochondria Different-Phenotype (%) [2]: 6.49% and 10.89% | Population Mitotic Cells (%) [2]: 91.43% and 77.08% | Population Normal (%) [2]: 100% | Population Pyknosed Nuclei (%) [2]: 17.16% and 18.53% | Population Tubulin-Different-Phenotype (%) [2]: 11.04% and 20.3% | Total Cell Count [2]: 204 and 259 | Population Apoptotic (%) [3]: 13.51% and 31.58% | Population Fragmented Nuclei (%) [3]: 7.78% and 7.44% | Population Healthy Nuclei (%) [3]: 71.67% and 84.71% | Population Hoechst High Intensity Objects (%) [3]: 0% | Population Membrane Permeable-Phenotype (%) [3]: 3.88% and 1.46% | Population Mitochondria Different-Phenotype (%) [3]: 0.78% and 5.37% | Population Mitotic Cells (%) [3]: 86.49% and 68.42% | Population Normal (%) [3]: 100% | Population Pyknosed Nuclei (%) [3]: 20.56% and 7.85% | Total Cell Count [3]: 180 and 242 | Population Apoptotic (%) [4]: 5.41% and 14.29% | Population Fragmented Nuclei (%) [4]: 8.53% and 4.49% | Population Healthy Nuclei (%) [4]: 73.93% and 85.02% | Population Hoechst High Intensity Objects (%) [4]: 0% | Population Membrane Permeable-Phenotype (%) [4]: 8.33% and 2.64% | Population Mitochondria Different-Phenotype (%) [4]: 4.49% and 3.52% | Population Mitotic Cells (%) [4]: 94.59% and 85.71% | Population Normal (%) [4]: 100% | Population Pyknosed Nuclei (%) [4]: 17.54% and 10.49% | Population Tubulin-Different-Phenotype (%) [4]: 17.31% and 18.5% | Total Cell Count [4]: 211 and 267 | Population Apoptotic (%) [5]: 0% and 25% | Population Fragmented Nuclei (%) [5]: 7.94% and 4.31% | Population Healthy Nuclei (%) [5]: 88.89% and 87.84% | Population Hoechst High Intensity Objects (%) [5]: 0% | Population Membrane Permeable-Phenotype (%) [5]: 0.6% and 1.34% | Population Mitochondria Different-Phenotype (%) [5]: 15.48% and 5.36% | Population Mitotic Cells (%) [5]: 100% and 75% | Population Normal (%) [5]: 100% | Population Pyknosed Nuclei (%) [5]: 3.17% and 7.84% | Total Cell Count [5]: 189 and 255 | Population Apoptotic (%) [6]: 36.36% and 23.53% | Population Fragmented Nuclei (%) [6]: 9.7% and 6.92% | Population Healthy Nuclei (%) [6]: 85.65% and 86.54% | Population Hoechst High Intensity Objects (%) [6]: 0% | Population Membrane Permeable-Phenotype (%) [6]: 2.96% and 2.22% | Population Mitotic Cells (%) [6]: 63.64% and 76.47% | Population Normal (%) [6]: 100% | Population Pyknosed Nuclei (%) [6]: 4.64% and 6.54% | Total Cell Count [6]: 237 and 260

CCCCCCNC(=O)Nc1ccc(S(=O)(=O)Nc2ccc(CCNC[C@H](O)COc3ccc(O)cc3)cc2)cc1 [L-755507]
Population Apoptotic (%) [1]: 40% and 46% | Population Fragmented Nuclei (%) [1]: 27% and 21% | Population Healthy Nuclei (%) [1]: 59% | Population Hoechst High Intensity Objects (%) [1]: 1% and 3% | Population Membrane Permeable-Phenotype (%) [1]: 3% | Population Mitochondria Different-Phenotype (%) [1]: 6% and 3% | Population Mitotic Cells (%) [1]: 60% and 53% | Population Normal (%) [1]: 98% and 96% | Population Pyknosed Nuclei (%) [1]: 12% and 19% | Population Tubulin-Different-Phenotype (%) [1]: 34% and 36% | Total Cell Count [1]: 198 and 160 | Population Apoptotic (%) [2]: 45% and 42% | Population Fragmented Nuclei (%) [2]: 17% and 34% | Population Healthy Nuclei (%) [2]: 72% and 48% | Population Hoechst High Intensity Objects (%) [2]: 5% | Population Membrane Permeable-Phenotype (%) [2]: 0% and 1% | Population Mitochondria Different-Phenotype (%) [2]: 10% and 19% | Population Mitotic Cells (%) [2]: 54% and 57% | Population Normal (%) [2]: 94% | Population Pyknosed Nuclei (%) [2]: 10% and 17% | Population Tubulin-Different-Phenotype (%) [2]: 47% and 64% | Total Cell Count [2]: 218 and 172 | Population Apoptotic (%) [3]: 31% and 39% | Population Fragmented Nuclei (%) [3]: 26% | Population Healthy Nuclei (%) [3]: 63% and 59% | Population Hoechst High Intensity Objects (%) [3]: 1% and 2% | Population Membrane Permeable-Phenotype (%) [3]: 0% and 3% | Population Mitochondria Different-Phenotype (%) [3]: 3% and 12% | Population Mitotic Cells (%) [3]: 68% and 60% | Population Normal (%) [3]: 98% and 97% | Population Pyknosed Nuclei (%) [3]: 9% and 13% | Population Tubulin-Different-Phenotype (%) [3]: 27% and 44% | Total Cell Count [3]: 196 and 176 | Population Apoptotic (%) [4]: 72% and 50% | Population Fragmented Nuclei (%) [4]: 21% and 38% | Population Healthy Nuclei (%) [4]: 70% and 51% | Population Hoechst High Intensity Objects (%) [4]: 8% and 4% | Population Membrane Permeable-Phenotype (%) [4]: 0% and 3% | Population Mitochondria Different-Phenotype (%) [4]: 8% and 19% | Population Mitotic Cells (%) [4]: 27% and 50% | Population Normal (%) [4]: 91% and 95% | Population Pyknosed Nuclei (%) [4]: 8% and 9% | Population Tubulin-Different-Phenotype (%) [4]: 38% and 65% | Total Cell Count [4]: 232 and 168 | Population Apoptotic (%) [5]: 62% and 53% | Population Fragmented Nuclei (%) [5]: 28% and 33% | Population Healthy Nuclei (%) [5]: 63% and 58% | Population Hoechst High Intensity Objects (%) [5]: 3% and 4% | Population Membrane Permeable-Phenotype (%) [5]: 0% and 1% | Population Mitochondria Different-Phenotype (%) [5]: 4% and 6% | Population Mitotic Cells (%) [5]: 37% and 46% | Population Normal (%) [5]: 96% and 95% | Population Pyknosed Nuclei (%) [5]: 8% | Population Tubulin-Different-Phenotype (%) [5]: 31% and 33% | Total Cell Count [5]: 201 and 170 | Population Apoptotic (%) [6]: 79% and 71% | Population Fragmented Nuclei (%) [6]: 19% and 42% | Population Healthy Nuclei (%) [6]: 69% and 53% | Population Hoechst High Intensity Objects (%) [6]: 6% and 3% | Population Membrane Permeable-Phenotype (%) [6]: 1% and 5% | Population Mitochondria Different-Phenotype (%) [6]: 8% and 11% | Population Mitotic Cells (%) [6]: 20% and 28% | Population Normal (%) [6]: 93% and 96% | Population Pyknosed Nuclei (%) [6]: 10% and 3% | Population Tubulin-Different-Phenotype (%) [6]: 49% and 55% | Total Cell Count [6]: 240 and 184

COCCCN1CCC(NC(=O)c2cc(Cl)c(N)c3c2OCC3)CC1 [PRUCALOPRIDE]
Population Apoptotic (%) [1]: 33% and 48% | Population Fragmented Nuclei (%) [1]: 20% and 31% | Population Healthy Nuclei (%) [1]: 62% and 48% | Population Hoechst High Intensity Objects (%) [1]: 3% and 4% | Population Membrane Permeable-Phenotype (%) [1]: 0% and 5% | Population Mitochondria Different-Phenotype (%) [1]: 3% and 8% | Population Mitotic Cells (%) [1]: 66% and 52% | Population Normal (%) [1]: 96% and 95% | Population Pyknosed Nuclei (%) [1]: 16% and 20% | Population Tubulin-Different-Phenotype (%) [1]: 30% and 51% | Total Cell Count [1]: 132 and 130 | Population Apoptotic (%) [2]: 30% and 35% | Population Fragmented Nuclei (%) [2]: 12% and 28% | Population Healthy Nuclei (%) [2]: 66% and 46% | Population Hoechst High Intensity Objects (%) [2]: 0% and 11% | Population Membrane Permeable-Phenotype (%) [2]: 1% and 7% | Population Mitochondria Different-Phenotype (%) [2]: 7% and 3% | Population Mitotic Cells (%) [2]: 70% and 64% | Population Normal (%) [2]: 99% and 88% | Population Pyknosed Nuclei (%) [2]: 20% and 25% | Population Tubulin-Different-Phenotype (%) [2]: 31% and 55% | Total Cell Count [2]: 144 and 153 | Population Apoptotic (%) [3]: 48% and 72% | Population Fragmented Nuclei (%) [3]: 20% and 36% | Population Healthy Nuclei (%) [3]: 57% and 49% | Population Hoechst High Intensity Objects (%) [3]: 2% and 7% | Population Membrane Permeable-Phenotype (%) [3]: 0% and 7% | Population Mitochondria Different-Phenotype (%) [3]: 3% and 4% | Population Mitotic Cells (%) [3]: 51% and 27% | Population Normal (%) [3]: 97% and 92% | Population Pyknosed Nuclei (%) [3]: 21% and 14% | Population Tubulin-Different-Phenotype (%) [3]: 25% and 50% | Total Cell Count [3]: 136 and 138 | Population Apoptotic (%) [4]: 63% and 30% | Population Fragmented Nuclei (%) [4]: 10% and 24% | Population Healthy Nuclei (%) [4]: 74% and 57% | Population Hoechst High Intensity Objects (%) [4]: 6% and 5% | Population Membrane Permeable-Phenotype (%) [4]: 1% and 11% | Population Mitochondria Different-Phenotype (%) [4]: 6% and 3% | Population Mitotic Cells (%) [4]: 36% and 69% | Population Normal (%) [4]: 93% and 94% | Population Pyknosed Nuclei (%) [4]: 15% and 18% | Population Tubulin-Different-Phenotype (%) [4]: 30% and 56% | Total Cell Count [4]: 128 and 148 | Population Apoptotic (%) [5]: 50% | Population Fragmented Nuclei (%) [5]: 25% and 36% | Population Healthy Nuclei (%) [5]: 60% and 49% | Population Hoechst High Intensity Objects (%) [5]: 4% and 2% | Population Membrane Permeable-Phenotype (%) [5]: 2% and 3% | Population Mitochondria Different-Phenotype (%) [5]: 3% and 6% | Population Mitotic Cells (%) [5]: 50% | Population Normal (%) [5]: 95% and 97% | Population Pyknosed Nuclei (%) [5]: 14% and 13% | Population Tubulin-Different-Phenotype (%) [5]: 38% and 53% | Total Cell Count [5]: 146 and 132 | Population Apoptotic (%) [6]: 64% and 62% | Population Fragmented Nuclei (%) [6]: 22% and 34% | Population Healthy Nuclei (%) [6]: 66% and 48% | Population Hoechst High Intensity Objects (%) [6]: 2% and 6% | Population Membrane Permeable-Phenotype (%) [6]: 1% and 7% | Population Mitochondria Different-Phenotype (%) [6]: 6% and 7% | Population Mitotic Cells (%) [6]: 35% and 37% | Population Normal (%) [6]: 97% and 93% | Population Pyknosed Nuclei (%) [6]: 10% and 17% | Population Tubulin-Different-Phenotype (%) [6]: 38% and 57% | Total Cell Count [6]: 136 and 146
